Data: ChEMBL document CHEMBL2176877, “Inhibition of NF-κB-dependent cytokine and inducible nitric oxide synthesis by the macrocyclic ellagitannin oenothein B in TLR-stimulated RAW 264.7 macrophages” (J Nat Prod, 2012)
Active and inactive are the calls of the source. The rule behind the calls is not given here.

Experiments:
RAW264.7 [1] = experiment: Reduction of iNOS mRNA expression in LPS-stimulated mouse RAW264.7 cells after 24 hrs by RT-PCR analysis; format: functional, cell-based
Summary of the method: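 LPS-stimulated macrophages given compound at 20−60 μg/mL for 24 h. iNOS mRNA (775 bp) measured by semiquantitative competitive RT-PCR against beta-actin mRNA (513 bp). One representative of three experiments.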

[2] = target: T1, Nitric oxide synthase, inducible (Mus musculus) (UniProt P29477); experiment: Inhibition of iNOS in mouse RAW264.7 cells at 60 ug/ml; format: cell-based
T1 sequence (whole entry): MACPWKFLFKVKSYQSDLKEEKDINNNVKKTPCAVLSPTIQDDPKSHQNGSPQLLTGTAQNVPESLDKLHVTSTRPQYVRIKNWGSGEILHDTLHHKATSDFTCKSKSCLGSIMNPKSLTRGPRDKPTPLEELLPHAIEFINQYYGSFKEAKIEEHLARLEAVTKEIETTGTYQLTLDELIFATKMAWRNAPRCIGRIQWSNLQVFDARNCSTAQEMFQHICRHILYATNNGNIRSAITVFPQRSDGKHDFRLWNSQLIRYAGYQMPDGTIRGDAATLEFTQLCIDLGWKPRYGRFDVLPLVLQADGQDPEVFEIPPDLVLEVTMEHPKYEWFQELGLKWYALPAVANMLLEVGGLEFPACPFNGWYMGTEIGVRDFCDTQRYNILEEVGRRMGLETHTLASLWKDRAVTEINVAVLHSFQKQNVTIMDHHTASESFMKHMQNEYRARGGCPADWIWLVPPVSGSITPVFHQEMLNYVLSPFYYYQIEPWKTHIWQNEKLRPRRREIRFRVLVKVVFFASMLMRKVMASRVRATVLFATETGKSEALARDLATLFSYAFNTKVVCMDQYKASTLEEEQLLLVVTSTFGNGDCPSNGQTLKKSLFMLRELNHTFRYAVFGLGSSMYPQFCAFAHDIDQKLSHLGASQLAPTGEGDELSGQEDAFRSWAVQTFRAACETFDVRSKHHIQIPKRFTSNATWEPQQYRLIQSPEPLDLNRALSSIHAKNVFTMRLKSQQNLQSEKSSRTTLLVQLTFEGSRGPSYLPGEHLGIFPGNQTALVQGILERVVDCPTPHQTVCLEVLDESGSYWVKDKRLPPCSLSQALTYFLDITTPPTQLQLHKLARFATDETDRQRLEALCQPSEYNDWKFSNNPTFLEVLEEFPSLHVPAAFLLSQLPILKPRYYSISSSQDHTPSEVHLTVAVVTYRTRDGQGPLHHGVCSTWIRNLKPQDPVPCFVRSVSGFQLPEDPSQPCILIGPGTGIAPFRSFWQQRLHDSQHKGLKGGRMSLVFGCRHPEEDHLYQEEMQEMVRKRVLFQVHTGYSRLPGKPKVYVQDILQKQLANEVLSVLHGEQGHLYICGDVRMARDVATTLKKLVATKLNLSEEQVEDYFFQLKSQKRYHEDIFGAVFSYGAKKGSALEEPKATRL
Summary of the method: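 Cytosolic iNOS enzymatic activity assayed with compound at 60 μg/mL final concentration, compared with incubations lacking compound. L-NAME (300 μM) and W1400 (50 μg/mL) served as reference inhibitors.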

RAW264.7 [3] = experiment: Inhibition of LPS-induced NO production in mouse RAW264.7 cells assessed as reduction in nitrite level after 24 hrs by Griess reagent method in presence of IFN-gamma; format: functional, cell-based
Summary of the method: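 Stimulation of the JAK-STAT pathway in RAW 264.7 cells with interferon-gamma at 100 U/mL in the presence of compound. Inducible NO synthesis measured as medium nitrite by Griess reaction.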

RAW264.7 [4] = experiment: Inhibition of LPS-induced NO production in mouse RAW264.7 cells assessed as reduction in nitrite level after 24 hrs by Griess reagent method in presence of TLR2 agonist pam2CSK4; format: functional, cell-based
RAW264.7 [5] = experiment: Inhibition of LPS-induced NO production in mouse RAW264.7 cells assessed as reduction in nitrite level at 60 ug/ml after 24 hrs by Griess reagent method; format: functional; settings: RAW264.7, 24 h
RAW264.7 [6] = experiment: Cytotoxicity against mouse RAW264.7 cells assessed as reduction in membrane integrity by MTT assay; format: cell-based; settings: in the assay text read “trypan blue exclusion assay” for “MTT assay”
Summary of the method: (§1)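 RAW 264.7 cells exposed to compound at 20−60 μg/mL over the course of the experimental procedures. Viability checked by trypan blue exclusion (membrane integrity) and by MTT test (cellular metabolism/mitochondrial respiration).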

RAW264.7 [7] = experiment: Inhibition of LPS-induced NO production in mouse RAW264.7 cells assessed as reduction in nitrite level after 24 hrs by Griess reagent method in presence of TLR4 agonist Kdo2; format: functional, cell-based
Summary of the method: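 TLR4 activation of RAW 264.7 cells with Kdo2-lipid A at 500 ng/mL, together with compound at 30−60 μg/mL for 24 h. Nitrite in the culture medium determined by Griess reaction.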

RAW264.7 [8] = experiment: Inhibition of LPS-induced NO production in mouse RAW264.7 cells assessed as reduction in nitrite level within 24 hrs by Griess reagent method; format: functional, cell-based; settings: for IC50: RAW264.7, 24 h
[9] = target: Transcription factor p65 (Mus musculus) (UniProt Q04207); experiment: Inhibition of NFkappa-B p65 subunit nuclear translocation in LPS-stimulated mouse RAW264.7 cells preincubated for 30mins before LPS treatment by Western blot analysis; format: cell-based
Summary of the method: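 Macrophages pre-incubated with compound at 20−60 μg/mL for 30 min, then stimulated with LPS for 20 min. Nuclear extracts immunoblotted against NF-κB p65, detected as a 65 kD band.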

RAW264.7 [10] = experiment: Inhibition of LPS-induced NO production in mouse RAW264.7 cells assessed as reduction in nitrite level after 48 hrs by Griess reagent method in presence of TLR2 agonist pam2CSK4; format: functional, cell-based
Summary of the method: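 Cells stimulated through TLR2 with Pam2CSK4 (500 ng/mL) and incubated with compound at 30−60 μg/mL for 48 h. Nitrite read-out by Griess reaction.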

RAW264.7 [11] = experiment: Cytotoxicity against LPS-stimulated mouse RAW264.7 cells assessed as decrease in total mRNA transcription after 24 hrs by RT-PCR analysis; format: cell-based; settings: raw264.7, 24 h
Summary of the method: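 LPS-stimulated RAW 264.7 macrophages co-incubated with test compound at 20−60 μg/mL for 24 h. iNOS mRNA (775 bp) and beta-actin mRNA (513 bp) analysed by semiquantitative competitive RT-PCR, with actin mRNA used to judge any generalized fall in transcription. One representative of three experiments.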

RAW264.7 [12] = experiment: Reduction of IL-6 mRNA expression in LPS-stimulated mouse RAW264.7 cells by RT-PCR analysis; format: functional, cell-based
Summary of the method: (§2)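 IL-1beta, IL-6 and TNF-alpha mRNA from RAW 264.7 cells quantified by real-time RT-PCR using intron- or exon−exon boundary spanning primers. Results given as mean normalized expression; IL-6 and TNF-alpha levels normalized to 1000 copies of beta-actin.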

RAW264.7 [13] = experiment: Inhibition of LPS-induced NO production in mouse RAW264.7 cells assessed as reduction in nitrite level after 24 hrs by Griess reagent method in presence of TLR4 agonist Kdo2
RAW264.7 [14] = experiment: Reduction of IL-1beta mRNA expression in LPS-stimulated mouse RAW264.7 cells by RT-PCR analysis; format: functional, cell-based; summary of the method: as §2
RAW264.7 [15] = experiment: Cytotoxicity against mouse RAW264.7 cells assessed as reduction in cellular metabolism by MTT assay; format: ADME, cell-based; summary of the method: as §1
RAW264.7 [16] = experiment: Reduction of iNOS expression in LPS-stimulated mouse RAW264.7 cells after 24 hrs by Western blot analysis; format: functional, cell-based
Summary of the method: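 Cells treated with LPS and compound at 10−60 μg/mL for 24 h. Lysates immunoblotted with rabbit polyclonal anti-iNOS, detecting a 130 kD band matched to purified iNOS. Beta-actin (43 kD) used as loading control.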

RAW264.7 [17] = experiment: Inhibition of LPS-induced NO production in mouse RAW264.7 cells assessed as reduction in nitrite level at 20 ug/ml after 24 hrs by Griess reagent method; format: functional; settings: RAW264.7, 24 h
RAW264.7 [18] = experiment: Inhibition of LPS-induced NO production in mouse RAW264.7 cells assessed as reduction in nitrite level at 30 ug/ml after 24 hrs by Griess reagent method; format: functional; settings: RAW264.7, 24 h
[19] = target: T2, Nuclear factor NF-kappa-B p105 subunit (Mus musculus) (UniProt P25799); experiment: Inhibition of binding of NFkappa-B p50 subunit to biotinylated consensus sequence in nuclear extract of LPS-stimulated mouse RAW264.7 cells after 1 hr by; format: cell-based
T2 sequence (whole entry): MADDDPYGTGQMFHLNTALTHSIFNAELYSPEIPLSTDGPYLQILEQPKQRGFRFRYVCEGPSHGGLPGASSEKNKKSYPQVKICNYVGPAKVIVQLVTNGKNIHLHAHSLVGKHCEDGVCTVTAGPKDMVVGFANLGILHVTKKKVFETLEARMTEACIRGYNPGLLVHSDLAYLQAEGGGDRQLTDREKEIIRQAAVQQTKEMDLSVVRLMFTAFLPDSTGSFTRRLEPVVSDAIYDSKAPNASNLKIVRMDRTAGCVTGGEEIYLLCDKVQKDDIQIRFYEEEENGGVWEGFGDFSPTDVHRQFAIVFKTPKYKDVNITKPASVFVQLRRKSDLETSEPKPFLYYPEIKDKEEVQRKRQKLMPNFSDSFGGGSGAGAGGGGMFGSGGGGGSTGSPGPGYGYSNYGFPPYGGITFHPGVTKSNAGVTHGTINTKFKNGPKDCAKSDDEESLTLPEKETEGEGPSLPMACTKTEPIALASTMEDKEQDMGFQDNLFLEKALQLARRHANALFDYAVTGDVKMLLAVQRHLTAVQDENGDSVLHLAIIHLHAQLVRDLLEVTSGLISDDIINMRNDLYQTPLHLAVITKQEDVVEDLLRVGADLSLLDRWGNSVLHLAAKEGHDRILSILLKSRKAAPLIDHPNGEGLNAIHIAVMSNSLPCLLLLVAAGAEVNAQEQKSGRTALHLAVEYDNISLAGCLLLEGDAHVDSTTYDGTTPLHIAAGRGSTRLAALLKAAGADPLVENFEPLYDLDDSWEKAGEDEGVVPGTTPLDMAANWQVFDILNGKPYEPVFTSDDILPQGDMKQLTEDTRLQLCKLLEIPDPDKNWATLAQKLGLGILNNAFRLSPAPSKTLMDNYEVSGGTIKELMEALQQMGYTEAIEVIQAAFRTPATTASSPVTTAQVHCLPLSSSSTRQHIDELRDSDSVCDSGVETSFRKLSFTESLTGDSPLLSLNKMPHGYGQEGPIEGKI
Summary of the method: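 RAW 264.7 cells (1 × 10^6) seeded in six-well plates, with LPS and compound added together for 1 h. Nuclear extracts prepared and binding of NF-κB p50 to a biotinylated consensus sequence read as relative light units.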

RAW264.7 [20] = experiment: Cytotoxicity against mouse RAW264.7 cells assessed as reduction in mitochondrial respiration by MTT assay; format: cell-based; summary of the method: as §1
RAW264.7 [21] = experiment: Reduction of TNFalpha mRNA expression in LPS-stimulated mouse RAW264.7 cells by RT-PCR analysis; format: functional, cell-based; summary of the method: as §2
[22] = target: T1, Nitric oxide synthase, inducible (Mus musculus); settings: RAW264.7, 300 uM
[23] = target: T1, Nitric oxide synthase, inducible (Mus musculus); experiment: Inhibition of iNOS in mouse RAW264.7 cells at 50 ug/ml; format: cell-based

Sequence of Transcription factor p65 (Mus musculus) (Q04207 whole entry): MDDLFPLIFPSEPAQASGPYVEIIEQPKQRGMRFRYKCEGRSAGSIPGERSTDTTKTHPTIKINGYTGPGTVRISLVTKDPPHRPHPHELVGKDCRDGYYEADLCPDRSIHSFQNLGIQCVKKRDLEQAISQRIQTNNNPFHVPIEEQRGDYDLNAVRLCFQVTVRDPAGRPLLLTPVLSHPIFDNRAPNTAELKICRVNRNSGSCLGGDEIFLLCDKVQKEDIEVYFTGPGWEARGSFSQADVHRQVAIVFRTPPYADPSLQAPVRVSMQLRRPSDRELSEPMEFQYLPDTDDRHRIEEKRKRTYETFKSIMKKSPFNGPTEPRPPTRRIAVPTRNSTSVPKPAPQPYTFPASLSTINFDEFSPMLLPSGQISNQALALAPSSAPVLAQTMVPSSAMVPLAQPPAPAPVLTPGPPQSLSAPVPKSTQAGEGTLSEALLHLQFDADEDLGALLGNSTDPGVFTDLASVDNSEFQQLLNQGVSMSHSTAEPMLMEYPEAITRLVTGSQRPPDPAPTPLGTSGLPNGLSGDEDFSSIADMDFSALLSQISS

O=C(O[C@H]1[C@@H]2OC(=O)c3cc(O)c(O)c(O)c3-c3c4cc(c(O)c3O)Oc3c(cc(O)c(O)c3O)C(=O)O[C@H]3C(O)O[C@@H]5COC(=O)c6cc(O)c(O)c(O)c6-c6c(cc(c(O)c6O)Oc6c(cc(O)c(O)c6O)C(=O)O[C@H]1C(O)O[C@@H]2COC4=O)C(=O)O[C@H]5[C@@H]3OC(=O)c1cc(O)c(O)c(O)c1)c1cc(O)c(O)c(O)c1 (stereo not given in full) [OENOTHEIN B]
Activity (RAW264.7 [1]): Dose-dependent effect | inhibition [2]: inactive | inhibition (RAW264.7 [3]): inactive | inhibition (RAW264.7 [4]): Dose-dependent effect | inhibition at 60 µg/mL (RAW264.7 [5]): 87.9% | Activity (RAW264.7 [6]): Non-toxic | inhibition (RAW264.7 [7]): Dose-dependent effect | inhibition (RAW264.7 [8]): Dose-dependent effect | IC50 (RAW264.7 [8]): 17.7 µM | inhibition [9]: Dose-dependent effect | inhibition (RAW264.7 [10]): Dose-dependent effect | Activity (RAW264.7 [11]): Non-toxic | Activity (RAW264.7 [12]): Active | inhibition (RAW264.7 [13]): Dose-dependent effect | Activity (RAW264.7 [14]): Active | Activity (RAW264.7 [15]): Non-toxic | Activity (RAW264.7 [16]): Dose-dependent effect | inhibition at 20 µg/mL (RAW264.7 [17]): 34.8% | inhibition at 30 µg/mL (RAW264.7 [18]): 64.6% | inhibition [19]: Active | Activity (RAW264.7 [20]): Non-toxic | Activity (RAW264.7 [21]): Active

O=C(O)c1cc(O)c(O)c(O)c1 [GALLIC ACID]
IC50 (RAW264.7 [8]): 632 µM

COC(=O)[C@@H](N)CCCNC(=N)N[N+](=O)[O-]
inhibition [22]: > 70%

CC(=N)NCc1cccc(CN)c1
inhibition [23]: > 70%
